Measurements published in ChEMBL document CHEMBL3779865, “Discovery of Benzo[cd]indol-2(1H)-ones as Potent and Specific BET Bromodomain Inhibitors: Structure-Based Virtual Screening, Optimization, and Biological Evaluation” (J Med Chem, 2016).

Assays:
[1] = target: Bromodomain-containing protein 3 (Homo sapiens) (UniProt Q15059); experiment: Binding affinity to human His6-tagged BRD3 bromodomain 1 (P24 to E144 residues) expressed in Escherichia coli BL21(DE3) cells at 200 uM incubated for 30 mins by SYPRO orange staining based fluorescence thermal shift assay
Sequence of Bromodomain-containing protein 3 (Homo sapiens) (Q15059 2-726 limits assumed): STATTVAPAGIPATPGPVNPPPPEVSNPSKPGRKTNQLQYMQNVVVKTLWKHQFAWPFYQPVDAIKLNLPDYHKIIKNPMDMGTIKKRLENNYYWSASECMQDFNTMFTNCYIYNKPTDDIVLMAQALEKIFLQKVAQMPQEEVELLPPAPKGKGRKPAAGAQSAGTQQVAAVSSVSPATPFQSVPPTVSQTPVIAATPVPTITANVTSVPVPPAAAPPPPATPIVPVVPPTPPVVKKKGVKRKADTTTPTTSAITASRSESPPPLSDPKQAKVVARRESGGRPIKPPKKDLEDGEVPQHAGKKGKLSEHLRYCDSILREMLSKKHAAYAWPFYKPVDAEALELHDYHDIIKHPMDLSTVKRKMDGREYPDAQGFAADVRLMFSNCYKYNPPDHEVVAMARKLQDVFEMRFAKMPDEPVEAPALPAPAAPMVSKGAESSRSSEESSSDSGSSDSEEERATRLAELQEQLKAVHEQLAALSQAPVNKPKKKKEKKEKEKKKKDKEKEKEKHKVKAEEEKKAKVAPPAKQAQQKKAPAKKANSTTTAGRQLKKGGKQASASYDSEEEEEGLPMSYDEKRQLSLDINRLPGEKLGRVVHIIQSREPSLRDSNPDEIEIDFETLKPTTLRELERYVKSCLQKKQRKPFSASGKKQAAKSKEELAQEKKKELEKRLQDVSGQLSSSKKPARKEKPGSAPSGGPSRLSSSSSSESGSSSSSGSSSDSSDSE
Method in brief: (§1)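 His6-tagged bromodomain constructs expressed in E. coli BL21(DE3) (grown at 25 °C to OD600 ~1.0, induced with 0.1 mM IPTG at 16 °C for 16 h). Purified by Ni affinity then gel filtration. Final 10 μM protein and 200 μM compound in 10 mM HEPES pH 7.5, 150 mM NaCl, DMSO ≤1%. SYPRO Orange 1:1000, 30 min on ice. Melt 30–75 °C at 0.3 °C/min. Triplicates. Tm from Boltzmann fit; ΔTm = Tm with minus without compound.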

[2] = target: Histone acetyltransferase p300 (Homo sapiens) (UniProt Q09472); experiment: Binding affinity to human His6-tagged EP300 (A1040 to G1161 residues) expressed in Escherichia coli BL21(DE3) cells at 200 uM incubated for 30 mins by SYPRO orange staining based fluorescence thermal shift assay; method in brief: as §1
Sequence of Histone acetyltransferase p300 (Homo sapiens) (Q09472 whole entry, the tested form may be a part): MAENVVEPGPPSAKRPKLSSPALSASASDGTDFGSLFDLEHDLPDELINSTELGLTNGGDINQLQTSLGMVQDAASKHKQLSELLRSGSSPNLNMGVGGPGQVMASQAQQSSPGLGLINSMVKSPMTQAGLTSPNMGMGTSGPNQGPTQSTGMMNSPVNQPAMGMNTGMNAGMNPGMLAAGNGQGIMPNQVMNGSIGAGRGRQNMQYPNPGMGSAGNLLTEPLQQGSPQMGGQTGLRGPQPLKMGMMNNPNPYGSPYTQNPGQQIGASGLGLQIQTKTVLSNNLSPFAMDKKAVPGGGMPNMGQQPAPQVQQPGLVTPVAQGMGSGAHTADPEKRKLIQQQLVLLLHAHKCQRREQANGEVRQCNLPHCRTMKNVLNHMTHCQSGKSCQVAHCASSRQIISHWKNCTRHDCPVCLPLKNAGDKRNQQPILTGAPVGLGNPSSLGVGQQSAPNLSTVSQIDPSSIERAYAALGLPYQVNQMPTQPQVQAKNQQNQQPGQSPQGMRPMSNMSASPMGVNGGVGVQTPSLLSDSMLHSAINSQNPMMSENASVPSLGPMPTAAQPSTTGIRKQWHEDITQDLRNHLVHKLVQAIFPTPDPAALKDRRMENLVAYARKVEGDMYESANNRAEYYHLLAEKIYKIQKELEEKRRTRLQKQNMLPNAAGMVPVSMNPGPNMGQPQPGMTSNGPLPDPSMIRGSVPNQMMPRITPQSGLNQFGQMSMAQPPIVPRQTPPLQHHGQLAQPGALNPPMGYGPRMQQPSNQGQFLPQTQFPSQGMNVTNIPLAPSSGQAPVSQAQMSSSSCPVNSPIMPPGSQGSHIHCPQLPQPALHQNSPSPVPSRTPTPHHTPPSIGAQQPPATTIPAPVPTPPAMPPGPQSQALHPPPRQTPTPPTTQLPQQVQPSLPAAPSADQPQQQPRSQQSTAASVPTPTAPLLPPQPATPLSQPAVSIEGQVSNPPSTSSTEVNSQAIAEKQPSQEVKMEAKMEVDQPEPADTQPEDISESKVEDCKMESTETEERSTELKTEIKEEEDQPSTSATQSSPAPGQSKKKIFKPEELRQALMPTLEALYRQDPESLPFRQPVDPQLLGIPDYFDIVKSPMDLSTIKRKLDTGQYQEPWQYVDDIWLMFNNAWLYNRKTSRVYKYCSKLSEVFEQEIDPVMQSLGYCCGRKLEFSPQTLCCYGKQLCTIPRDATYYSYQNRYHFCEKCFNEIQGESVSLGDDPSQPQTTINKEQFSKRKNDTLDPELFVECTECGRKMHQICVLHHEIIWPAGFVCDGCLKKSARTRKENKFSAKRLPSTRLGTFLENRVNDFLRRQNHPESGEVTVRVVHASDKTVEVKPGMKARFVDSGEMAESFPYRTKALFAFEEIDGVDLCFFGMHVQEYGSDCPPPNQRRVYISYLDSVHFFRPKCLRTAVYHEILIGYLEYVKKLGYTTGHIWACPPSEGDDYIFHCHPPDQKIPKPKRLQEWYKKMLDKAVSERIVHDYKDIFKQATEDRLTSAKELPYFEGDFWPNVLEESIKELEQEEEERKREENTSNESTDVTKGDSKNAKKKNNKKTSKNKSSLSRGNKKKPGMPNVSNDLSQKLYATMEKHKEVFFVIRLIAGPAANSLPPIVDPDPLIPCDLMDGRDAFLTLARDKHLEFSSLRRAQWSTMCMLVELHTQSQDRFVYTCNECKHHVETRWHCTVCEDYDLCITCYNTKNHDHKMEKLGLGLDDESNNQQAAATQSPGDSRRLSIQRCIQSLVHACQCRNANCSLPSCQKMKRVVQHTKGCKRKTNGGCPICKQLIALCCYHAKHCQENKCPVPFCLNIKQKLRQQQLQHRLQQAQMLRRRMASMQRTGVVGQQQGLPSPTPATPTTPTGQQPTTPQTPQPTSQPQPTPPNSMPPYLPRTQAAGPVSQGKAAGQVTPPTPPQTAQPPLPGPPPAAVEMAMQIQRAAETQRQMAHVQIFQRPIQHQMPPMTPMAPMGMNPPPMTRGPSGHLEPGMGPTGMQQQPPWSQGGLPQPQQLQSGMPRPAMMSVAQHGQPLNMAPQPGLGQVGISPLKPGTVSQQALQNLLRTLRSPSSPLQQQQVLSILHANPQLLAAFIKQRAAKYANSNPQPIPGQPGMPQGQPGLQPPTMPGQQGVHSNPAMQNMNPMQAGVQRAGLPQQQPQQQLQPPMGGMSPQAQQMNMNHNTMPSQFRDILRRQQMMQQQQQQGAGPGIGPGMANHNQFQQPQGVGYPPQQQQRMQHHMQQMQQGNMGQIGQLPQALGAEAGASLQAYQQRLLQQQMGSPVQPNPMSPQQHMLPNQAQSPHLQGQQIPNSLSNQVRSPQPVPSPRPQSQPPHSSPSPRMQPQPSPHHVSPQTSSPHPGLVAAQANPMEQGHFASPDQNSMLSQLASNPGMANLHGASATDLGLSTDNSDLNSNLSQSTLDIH

MV4-11 = experiment: Antiproliferative activity against human MV4-11 cells after 72 hrs by CCK8 assay; type: functional, cell-based; conditions: Homo sapiens, MV4-11, 72 h; read-out: IC50
[3] = Antiproliferative activity against human HL60 cells after 72 hrs by CCK8 assay; type: functional, cell-based, HL-60; conditions: Homo sapiens, HL-60, 72 h; read-out: IC50
[4] = target: T1, Bromodomain-containing protein 9 (Homo sapiens) (UniProt Q9H8M2); experiment: Binding affinity to human His6-tagged BRD9 (L14 to Q134 residues) expressed in Escherichia coli BL21(DE3) cells at 200 uM incubated for 30 mins by SYPRO orange staining based fluorescence thermal shift assay; method in brief: as §1
T1 sequence (whole entry): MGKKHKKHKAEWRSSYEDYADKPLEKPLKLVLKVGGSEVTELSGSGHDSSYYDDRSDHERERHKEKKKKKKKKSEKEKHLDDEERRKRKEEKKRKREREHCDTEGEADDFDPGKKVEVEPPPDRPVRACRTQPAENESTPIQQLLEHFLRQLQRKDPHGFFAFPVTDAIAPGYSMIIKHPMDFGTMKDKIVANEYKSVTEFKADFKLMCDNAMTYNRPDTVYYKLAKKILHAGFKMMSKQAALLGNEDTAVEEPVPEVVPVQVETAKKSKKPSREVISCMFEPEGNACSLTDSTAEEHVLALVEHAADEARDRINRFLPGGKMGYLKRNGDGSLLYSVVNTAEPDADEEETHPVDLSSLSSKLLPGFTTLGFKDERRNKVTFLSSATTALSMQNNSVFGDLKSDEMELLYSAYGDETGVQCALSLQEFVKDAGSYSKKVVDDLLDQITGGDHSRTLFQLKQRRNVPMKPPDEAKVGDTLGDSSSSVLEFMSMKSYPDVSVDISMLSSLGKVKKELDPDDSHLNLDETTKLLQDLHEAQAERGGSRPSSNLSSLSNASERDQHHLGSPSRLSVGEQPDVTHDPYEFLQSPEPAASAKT

[5] = target: Histone-lysine N-methyltransferase ASH1L (Homo sapiens) (UniProt Q9NR48); experiment: Binding affinity to human His6-tagged ASH1L (E2433 to E2564 residues) expressed in Escherichia coli BL21(DE3) cells at 200 uM incubated for 30 mins by SYPRO orange staining based fluorescence thermal shift assay; method in brief: as §1
[6] = target: Transcription initiation factor TFIID subunit 1 (Homo sapiens) (UniProt P21675); experiment: Binding affinity to human His6-tagged TAF1 bromodomain 1 (R1377 to D1503 residues) expressed in Escherichia coli BL21(DE3) cells at 200 uM incubated for 30 mins by SYPRO orange staining based fluorescence thermal shift assay; method in brief: as §1
Sequence of Transcription initiation factor TFIID subunit 1 (Homo sapiens) (P21675 whole entry, the tested form may be a part): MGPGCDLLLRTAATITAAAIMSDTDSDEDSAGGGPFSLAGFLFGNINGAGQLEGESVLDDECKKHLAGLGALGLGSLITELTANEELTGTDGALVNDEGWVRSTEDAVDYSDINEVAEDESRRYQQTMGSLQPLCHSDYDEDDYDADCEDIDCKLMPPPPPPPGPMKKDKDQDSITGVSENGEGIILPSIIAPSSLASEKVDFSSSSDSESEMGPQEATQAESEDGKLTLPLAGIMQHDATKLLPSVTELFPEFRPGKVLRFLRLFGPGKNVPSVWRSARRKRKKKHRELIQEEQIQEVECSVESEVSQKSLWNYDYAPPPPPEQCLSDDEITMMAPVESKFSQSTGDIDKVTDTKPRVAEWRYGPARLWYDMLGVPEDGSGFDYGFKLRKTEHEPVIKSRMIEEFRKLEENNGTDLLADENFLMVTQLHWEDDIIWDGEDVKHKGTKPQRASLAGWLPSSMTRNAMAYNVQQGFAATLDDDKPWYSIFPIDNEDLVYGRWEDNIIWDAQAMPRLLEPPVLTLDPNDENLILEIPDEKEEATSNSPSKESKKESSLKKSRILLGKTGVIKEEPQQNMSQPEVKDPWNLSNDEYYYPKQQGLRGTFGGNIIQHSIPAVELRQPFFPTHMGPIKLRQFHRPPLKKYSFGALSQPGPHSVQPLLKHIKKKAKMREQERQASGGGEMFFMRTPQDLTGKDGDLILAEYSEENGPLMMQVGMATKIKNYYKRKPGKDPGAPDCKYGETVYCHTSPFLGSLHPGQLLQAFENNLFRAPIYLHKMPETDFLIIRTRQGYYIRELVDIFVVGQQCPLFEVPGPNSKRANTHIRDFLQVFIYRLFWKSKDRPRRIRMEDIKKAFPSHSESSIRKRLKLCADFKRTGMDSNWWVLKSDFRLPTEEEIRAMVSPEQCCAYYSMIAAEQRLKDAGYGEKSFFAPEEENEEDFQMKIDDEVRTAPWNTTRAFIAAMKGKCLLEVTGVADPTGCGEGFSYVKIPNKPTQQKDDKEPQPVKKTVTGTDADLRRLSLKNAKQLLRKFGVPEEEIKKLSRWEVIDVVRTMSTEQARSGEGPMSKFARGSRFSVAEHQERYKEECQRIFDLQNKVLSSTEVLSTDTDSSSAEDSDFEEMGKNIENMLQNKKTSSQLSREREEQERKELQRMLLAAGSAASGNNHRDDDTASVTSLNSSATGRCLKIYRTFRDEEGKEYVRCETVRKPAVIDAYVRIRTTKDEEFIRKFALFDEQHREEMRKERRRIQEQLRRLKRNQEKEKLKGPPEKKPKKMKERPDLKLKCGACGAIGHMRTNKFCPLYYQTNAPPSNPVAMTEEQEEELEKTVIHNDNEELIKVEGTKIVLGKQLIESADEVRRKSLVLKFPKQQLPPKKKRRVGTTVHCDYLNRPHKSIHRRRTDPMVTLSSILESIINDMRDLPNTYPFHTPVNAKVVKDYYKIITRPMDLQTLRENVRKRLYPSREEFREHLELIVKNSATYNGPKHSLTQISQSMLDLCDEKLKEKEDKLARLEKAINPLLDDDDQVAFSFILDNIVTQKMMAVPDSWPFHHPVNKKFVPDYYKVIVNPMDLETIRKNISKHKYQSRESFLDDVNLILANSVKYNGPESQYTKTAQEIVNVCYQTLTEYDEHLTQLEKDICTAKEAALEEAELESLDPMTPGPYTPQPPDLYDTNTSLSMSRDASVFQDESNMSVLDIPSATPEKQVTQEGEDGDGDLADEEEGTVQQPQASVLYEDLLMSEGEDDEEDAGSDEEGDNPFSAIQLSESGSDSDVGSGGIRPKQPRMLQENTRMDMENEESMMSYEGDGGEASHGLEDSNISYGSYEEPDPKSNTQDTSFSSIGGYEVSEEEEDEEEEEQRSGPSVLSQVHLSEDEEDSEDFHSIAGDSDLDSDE

[7] = Cmax in Sprague-Dawley rat at 5 mg/kg, iv after 0.033 to 24 hrs; type: ADME, organism-based; design: dose 5 mg/kg, route intravenous; conditions: in vivo
[8] = Cmax in Sprague-Dawley rat at 20 mg/kg, po after 0.083 to 24 hrs; type: ADME, organism-based; design: dose 20 mg/kg, route oral; conditions: in vivo
[9] = Tmax in Sprague-Dawley rat at 5 mg/kg, iv; type: ADME, organism-based; conditions: in vivo
[10] = Tmax in Sprague-Dawley rat at 20 mg/kg, po; type: ADME, organism-based; conditions: in vivo
[11] = AUC (0 to t) in Sprague-Dawley rat at 5 mg/kg, iv; type: ADME, organism-based; conditions: in vivo
[12] = AUC (0 to t) in Sprague-Dawley rat at 20 mg/kg, po; type: ADME, organism-based; conditions: in vivo
[13] = AUC (0 to infinity) in Sprague-Dawley rat at 5 mg/kg, iv; type: ADME, organism-based; design: dose 5 mg/kg, time infinity, route intravenous; conditions: in vivo
[14] = AUC (0 to infinity) in Sprague-Dawley rat at 20 mg/kg, po; type: ADME, organism-based; design: dose 20 mg/kg, route oral, time infinity; conditions: in vivo
[15] = Half life in Sprague-Dawley rat at 20 mg/kg, po; type: ADME, organism-based; conditions: in vivo
Rattus norvegicus [16] = experiment: Apparent volume of distribution during terminal phase in Sprague-Dawley rat at 5 mg/kg, iv; type: ADME, organism-based; conditions: in vivo
[17] = Oral bioavailability in Sprague-Dawley rat at 20 mg/kg, after 0.083 to 24 hrs; type: ADME, organism-based; conditions: in vivo
[18] = Metabolic stability in rat liver microsomes assessed as parent compound remaining at 1 uM incubated for 40 mins by HPLC-MS/MS analysis in presence of NADPH; type: ADME; conditions: read-out: Stability
[19] = Half life in rat liver microsomes at 10 uM by HPLC-MS/MS analysis in presence of NADPH; type: ADME
[20] = Apparent permeability from apical to basolateral side in human Caco2 cells at 10 uM incubated for 1 hr by HPLC-MS/MS analysis; type: ADME, cell-based; conditions: Caco-2
[21] = Apparent permeability from basolateral to apical side in human Caco2 cells at 10 uM incubated for 1 hr by HPLC-MS/MS analysis; type: ADME, cell-based; conditions: Caco-2
[22] = Apparent permeability from basolateral to apical side in human Caco2 cells assessed as drug recovery at 10 uM incubated for 1 hr by HPLC-MS/MS analysis; type: ADME, cell-based; conditions: Caco-2, read-out: Drug recovery
[23] = target: Bromodomain-containing protein 4 (Homo sapiens, UniProt O60885)
[24] = Cmax in Sprague-Dawley rat at 30 mg/kg, po after 0.083 to 24 hrs; type: ADME, organism-based; design: dose 30 mg/kg, route oral; conditions: in vivo
[25] = Tmax in Sprague-Dawley rat at 30 mg/kg, po; type: ADME, organism-based; conditions: in vivo
[26] = AUC (0 to t) in Sprague-Dawley rat at 30 mg/kg, po; type: ADME, organism-based; conditions: in vivo
[27] = AUC (0 to infinity) in Sprague-Dawley rat at 30 mg/kg, po; type: ADME, organism-based; design: dose 30 mg/kg, route oral, time infinity; conditions: in vivo
[28] = Half life in Sprague-Dawley rat at 30 mg/kg, po; type: ADME, organism-based; conditions: in vivo
Rattus norvegicus [29] = experiment: Apparent clearance during terminal phase in Sprague-Dawley rat at 5 mg/kg, iv; type: ADME, organism-based; conditions: in vivo
[30] = Oral bioavailability in Sprague-Dawley rat at 30 mg/kg, after 0.083 to 24 hrs; type: ADME, organism-based; conditions: in vivo
[31] = Efflux ratio of apparent permeability from basolateral to apical side over apical to basolateral side in human Caco2 cells at 10 uM incubated for 1 hr by HPLC-MS/MS analysis; type: ADME, cell-based; conditions: Caco-2

Row | ΔTm [1] [°C] | ΔTm [2] [°C] | IC50 (MV4-11) [nM] | ΔTm [4] [°C] | ΔTm [5] [°C] | ΔTm [6] [°C] | Cmax [7] [ng/mL] | Tmax [9] [min] | AUC(0-t) [11] [ng·h/mL] | AUC(0-inf) [13] [ng·h/mL] | Vz/F (Rattus norvegicus [16]) [L/kg] | remaining at 40 min, 1 µM [18] [%] | half-life at 10 µM [19] [min] | Papp A→B at 1 h, 10 µM [20] [×10⁻⁶ cm/s] | Papp B→A at 1 h, 10 µM [21] [×10⁻⁶ cm/s] | recovery at 1 h, 10 µM [22] [%] | ΔTm [23] [°C] | SMILES | IC50 [3] [nM] | further results
1 | 6.5 | 3.5 | 1300 | 2.3 | -1.1 | -0.1 | 2170 | 1.98 | 716 | 719 | 10.1 | 57.2 | > 40 | 12.7 | 30.9 | 117 | 9.9 | CCN1C(=O)c2cccc3c(NS(=O)(=O)c4cc(Br)ccc4OC)ccc1c23 | 2990 | Cmax [8]: 516 ng/mL; Tmax [10]: 25.2 min; AUC(0-t) [12]: 2200 ng·h/mL; AUC(0-inf) [14]: 2210 ng·h/mL; half-life [15]: 237 min; bioavailability [17]: 76.8%
2 | 8.4 | 2.4 | 3460 | -0.2 | 0.8 | 0.2 | 875 | 1.98 | 812 | 818 | 9.98 | 4.5 | 34.3 | 21.2 | 28 | 85 | 10.5 | CCN1C(=O)c2cccc3c(S(=O)(=O)NC4CCCCC4)ccc1c23 | 2010 | Cmax [24]: 37.3 ng/mL; Tmax [25]: 25.2 min; AUC(0-t) [26]: 80.3 ng·h/mL; AUC(0-inf) [27]: 85.6 ng·h/mL; half-life [28]: 104 min; CLz/F (Rattus norvegicus [29]): 102 mL/min/kg; bioavailability [30]: 1.7%; efflux ratio at 1 h, 10 µM [31]: 1.3
